ChEMBL document CHEMBL2390820, “3-Biphenylimidazo[1,2-a]pyridines or [1,2-b]pyridazines and analogues, novel Flaviviridae inhibitors” (Eur J Med Chem, 2013)
Converted amounts (≈) assume the structure as drawn.

What was measured:
[1] = Selectivity index, ratio of CC50 for MDBK cells to EC50 for BVDV NADL infected in MDBK cells assessed as inhibition of progeny infectious viral particle production
[2] = Selectivity index, ratio of CC50 for MDBK cells to EC50 for BVDV NADL infected in MDBK cells assessed as inhibition of viral RNA synthesis
[3] = system: Bovine viral diarrhea virus 1-NADL; assay: Selectivity ratio of EC50 for LZ37-resistant BVDV NADL to EC50 for wild type BVDV NADL; type: functional
[4] = system: Bovine viral diarrhea virus 1-NADL; assay: Selectivity ratio of EC50 for AG110-resistant BVDV NADL to EC50 for wild type BVDV NADL; type: functional
[5] = system: Bovine viral diarrhea virus 1-NADL; assay: Selectivity ratio of EC50 for BPIP-resistant BVDV NADL to EC50 for wild type BVDV NADL; type: functional
[6] = Antiviral activity against LZ37-resistant BVDV NADL assessed as inhibition of viral replication; type: functional, Bovine viral diarrhea virus 1-NADL
How it was run: (§1)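 MDBK cells were seeded at 5 × 10³/well in MEM-FCS and held 24 h at 37 °C in 5% CO₂. Medium was replaced with 5-fold serial compound dilutions, then BVDV NADL (drug-selected resistant variant) at MOI 2. CPE was read by the MTS method at OD 490 nm, and % CPE was calculated. EC50 is the concentration giving 50% protection from virus-induced CPE, by linear interpolation.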

[7] = Antiviral activity against AG110-resistant BVDV NADL assessed as inhibition of viral replication; type: functional, Bovine viral diarrhea virus 1-NADL; how it was run: as §1
[8] = Antiviral activity against BPIP-resistant BVDV NADL assessed as inhibition of viral replication; type: functional, Bovine viral diarrhea virus 1-NADL; how it was run: as §1
[9] = Selectivity ratio of EC50 for BVDV NADL infected in MDBK cells assessed as inhibition of progeny infectious viral particle production to EC50 for BVDV NADL infected in MDBK cells assessed as inhibition of viral RNA synthesis; type: functional, Bovine viral diarrhea virus 1-NADL
[10] = Selectivity index, ratio of CC50 for Huh5-2 cells to EC50 for HCV genotype 1b infected in Huh5-2 cells; design: species or system Huh-5-2
How it was run: (§2)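 Selectivity index is the ratio of CC50 from the 3-day MTS/PMS proliferation assay to EC50 in the same cell line. For Huh 5-2 the EC50 is from the luciferase replicon assay; for MDBK it is from the MTS CPE assay.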

Hepatitis C virus = assay: Antiviral activity against HCV genotype 1b infected in Huh5-2 cells assessed as inhibition of viral replication after 4 days by luciferase reporter gene assay; type: functional, organism-based, Hepacivirus hominis, Huh-5-2; details: Hepatitis C virus, genotype 1b, Huh-5-2, 96 h
How it was run: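 Huh 5-2 cells carrying the HCV subgenomic luciferase replicon were seeded at 5 × 10³/well with compound and incubated 4 days at 37 °C. Medium was removed and luciferase activity quantified. EC50 is the minimum concentration reducing replicon-driven luciferase signal by 50%.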

[11] = Cytotoxicity against human Huh5-2 cells assessed as growth inhibition after 3 days by MTS assay; type: cell-based, Huh-5-2
How it was run: (§3)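 MDBK or Huh 5-2 cells were seeded at 5 × 10³/well in MEM-FCS, with serial compound dilutions added 24 h later. Cells proliferated 3 days at 37 °C, then metabolic activity was read by MTS/PMS. CC50 is the concentration inhibiting proliferation of exponentially growing cells by 50%, by linear interpolation.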

[12] = Selectivity index, ratio of CC50 for MDBK cells to EC50 for BVDV NADL infected in MDBK cells; how it was run: as §2
[13] = system: Bovine viral diarrhea virus 1-NADL; assay: Selectivity ratio of EC50 for LZ37-resistant BVDV NADL to EC50 for AG110-resistant BVDV NADL; type: functional
[14] = Cytotoxicity against MDBK cells assessed as growth inhibition after 3 days by MTS assay; type: cell-based, Bos taurus; details: cattle; how it was run: as §3
[15] = Antiviral activity against BVDV NADL infected in MDBK cells assessed as inhibition of progeny infectious viral particle production; type: functional, cell-based, Bovine viral diarrhea virus 1-NADL; details: Bovine viral diarrhea virus isolates and strains
[16] = (§4) Antiviral activity against BVDV NADL infected in MDBK cells assessed as inhibition of virus-induced cytopathic effect formation after 5 days by MTS assay; type: functional, cell-based, Bovine viral diarrhea virus 1-NADL; details: Bovine viral diarrhea virus isolates and strains, 120 h
How it was run: (§5)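 MDBK cells were seeded at 5 × 10³/well in MEM-FCS and held 24 h at 37 °C, 5% CO₂. Medium was replaced with 5-fold serial compound dilutions, then BVDV inoculum was added at MOI 2. CPE was read by MTS as OD at 490 nm. EC50 is the concentration giving 50% protection against virus-induced CPE, by linear interpolation.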

MDBK = assay: as §4; type: functional, cell-based; details: Bovine viral diarrhea virus 1-NADL; how it was run: as §5
[17] = Antiviral activity against BVDV NADL infected in MDBK cells assessed as inhibition of viral RNA synthesis by RT-qPCR analysis; type: functional, cell-based, Bovine viral diarrhea virus 1-NADL; details: Bovine viral diarrhea virus isolates and strains

| Structure (SMILES) | EC50 (Hepatitis C virus) | Ratio CC50/EC50 [1] | Ratio CC50/EC50 [2] | Ratio EC50 [3] | Ratio EC50 [4] | Ratio EC50 [5] | EC50 [6] | EC50 [7] | EC50 [8] | Ratio EC50 [9] | Ratio CC50/EC50 [10] | CC50 at 72 h [11] | Ratio CC50/EC50 [12] | Ratio EC50 [13] | CC50 at 72 h [14] | EC50 [15] | EC50 [16] | inhibition (MDBK) | EC50 [17] |
| --- | --- | --- | --- | --- | --- | --- | --- | --- | --- | --- | --- | --- | --- | --- | --- | --- | --- | --- | --- |
| Fc1ccc(-c2nc3ccc(Sc4ccccc4)cn3c2-c2cccc(-c3ccccc3)c2)cc1 | > 106 µg/mL | 19 | 37 | 2.2 | 0.9 | 1.5 | 8.8 µg/mL (≈ 18.6 µM) | 3.9 µg/mL (≈ 8.25 µM) | 6 µg/mL (≈ 12.7 µM) | 2 | >1 | > 106 µg/mL | >50 | 2 | > 100 µg/mL | 8 µg/mL (≈ 16.9 µM) | 2 µg/mL (≈ 4.23 µM) | Dose-dependent effect | 2.7 µg/mL (≈ 5.71 µM) |
| COc1ccccc1-c1nc2ccc(-c3ccsc3)cn2c1-c1cccc(-c2ccccc2)c1 | 17.5 µg/mL (≈ 38.2 µM) |  |  |  |  |  |  |  |  |  | 3.3 | 56.8 µg/mL (≈ 124 µM) | >1.5 |  | > 100 µg/mL |  | 68.6 µg/mL (≈ 150 µM) |  |  |
| Fc1ccc(-c2cccc(-c3c(-c4ccc(F)cc4)nc4ccccn34)c2)cc1 | 10.3 µg/mL (≈ 26.9 µM) |  |  |  |  |  |  |  |  |  | 5.3 | 54.5 µg/mL (≈ 143 µM) | 1.4 |  | 5.4 µg/mL (≈ 14.1 µM) |  | 3.9 µg/mL (≈ 10.2 µM) |  |  |
| Fc1ccc(-c2nc3ccc(-c4ccccc4)nn3c2-c2cccc(-c3ccccc3)c2)cc1 | 11.3 µg/mL (≈ 25.6 µM) |  |  |  |  |  |  |  |  |  | 1.4 | 15.9 µg/mL (≈ 36 µM) | 20 |  | 25 µg/mL (≈ 56.6 µM) |  | 1.23 µg/mL (≈ 2.79 µM) |  |  |

More lines, main results first:

| EC50 (Hepatitis C virus) | Structure (SMILES) | Ratio CC50/EC50 [1] | Ratio CC50/EC50 [2] | Ratio EC50 [3] | Ratio EC50 [4] | Ratio EC50 [5] | EC50 [6] | EC50 [7] | EC50 [8] | Ratio EC50 [9] | Ratio CC50/EC50 [10] | CC50 at 72 h [11] | Ratio CC50/EC50 [12] | Ratio EC50 [13] | CC50 at 72 h [14] | EC50 [15] | EC50 [16] | inhibition (MDBK) | EC50 [17] |
| --- | --- | --- | --- | --- | --- | --- | --- | --- | --- | --- | --- | --- | --- | --- | --- | --- | --- | --- | --- |
| 19.2 µg/mL (≈ 54.2 µM) | Fc1ccc(-c2nc3ccccn3c2-c2cccc(-c3ccoc3)c2)cc1 |  |  |  |  |  |  |  |  |  | 3.4 | 66.2 µg/mL (≈ 187 µM) | 3.2 |  | 5.6 µg/mL (≈ 15.8 µM) |  | 1.7 µg/mL (≈ 4.8 µM) |  |  |
| 3.9 µg/mL (≈ 9.16 µM) | CC(C)(C)c1nc2ccc(-c3ccsc3)nn2c1-c1cccc(-c2cccc(O)c2)c1 |  |  |  |  |  |  |  |  |  | 5.2 | 20 µg/mL (≈ 47 µM) | >26.7 |  | > 100 µg/mL |  | 3.7 µg/mL (≈ 8.69 µM) |  |  |
| > 112 µg/mL | Fc1ccc(-c2nc3ccc(-c4ccsc4)cn3c2-c2cccc(-c3ccccc3)c2)cc1 |  |  |  |  |  |  |  |  |  | >1 | > 112 µg/mL | >45 |  | > 33 µg/mL |  | 0.74 µg/mL (≈ 1.66 µM) |  |  |
| 5 µg/mL (≈ 11.7 µM) | CC(C)(C)c1nc2ccc(-c3ccsc3)nn2c1-c1cccc(-c2ccc(O)cc2)c1 |  |  |  |  |  |  |  |  |  | 3 | 15 µg/mL (≈ 35.2 µM) | >7.1 |  | > 100 µg/mL |  | 14.2 µg/mL (≈ 33.4 µM) |  |  |
| 11.1 µg/mL (≈ 24.6 µM) | Fc1ccc(-c2nc3ccc(N4CCOCC4)nn3c2-c2ccccc2-c2ccccc2)cc1 |  |  |  |  |  |  |  |  |  | 1 | 11.1 µg/mL (≈ 24.6 µM) | 3 |  | 31 µg/mL (≈ 68.8 µM) |  | 11 µg/mL (≈ 24.4 µM) |  |  |
